CHT PAM: allosteric activators of human choline transporter CHT; Q9GZV3; CHT-expressing cells, membrane potential dye, choline EC20; stronger effect = higher value; LV-AA mutant CHT in HEK293 cells; B-score at 10 µM; 310,000 tested, 0.49% active; AID 488977;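 active means initial fluorescence not abnormally high and integrated response B-score, plate-corrected, over 3 SD above library mean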
CHT block: human CHT choline transport inhibition; Q9GZV3; CHT-expressing cells, membrane potential dye, choline response; stronger effect = lower value; B-score at 10 µM; 310,000 tested, 0.86% active;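 active means B-score over 3 SD under the library average, and starting fluorescence ratio not unusually high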;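 further: choline stimulus applied at its EC90 after an EC20 pre-addition; B-score computed on integrated fluorescence ratio after choline addition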
T cell modulator: T cell immune modulation candidate; 330,000 tested, 0.068% active; response (vesicle binding), % at 7 µM; 2C CD8+ T cell-vesicle binding, flow cytometry; stronger effect = lower value;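 active means response, share of CD8 T cells binding vesicles, and their 90th percentile fluorescence all below set limits, cut at about 80% in these data, passing the limit was not always enough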;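 further: values below 100% mean blocked vesicle binding to the CD8+ T cells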
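incubation = binding step 1.5 h, 37 °C, antibody labelling 20 min, ice | test system = 2C mouse CD8+ T cells | read-out basis = percent CD8+ FL2 mean versus row control | controls = Peptide-free naked vesicles (low) and QL9 vesicles with 0.7% DMSO vehicle (high) | detection = flow cytometry of vesicle-bound cells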
VLA-4 inh: inhibition in a human VLA-4 binding assay; VLA-4 expressing cells, ligand binding flow cytometry; inhibition, % (about 7 µM as worked out from the volumes in the protocol); 330,000 tested, 0.2% active; in the data active means inhibition above about 50%
Target sequence (P13612 whole entry, looked up): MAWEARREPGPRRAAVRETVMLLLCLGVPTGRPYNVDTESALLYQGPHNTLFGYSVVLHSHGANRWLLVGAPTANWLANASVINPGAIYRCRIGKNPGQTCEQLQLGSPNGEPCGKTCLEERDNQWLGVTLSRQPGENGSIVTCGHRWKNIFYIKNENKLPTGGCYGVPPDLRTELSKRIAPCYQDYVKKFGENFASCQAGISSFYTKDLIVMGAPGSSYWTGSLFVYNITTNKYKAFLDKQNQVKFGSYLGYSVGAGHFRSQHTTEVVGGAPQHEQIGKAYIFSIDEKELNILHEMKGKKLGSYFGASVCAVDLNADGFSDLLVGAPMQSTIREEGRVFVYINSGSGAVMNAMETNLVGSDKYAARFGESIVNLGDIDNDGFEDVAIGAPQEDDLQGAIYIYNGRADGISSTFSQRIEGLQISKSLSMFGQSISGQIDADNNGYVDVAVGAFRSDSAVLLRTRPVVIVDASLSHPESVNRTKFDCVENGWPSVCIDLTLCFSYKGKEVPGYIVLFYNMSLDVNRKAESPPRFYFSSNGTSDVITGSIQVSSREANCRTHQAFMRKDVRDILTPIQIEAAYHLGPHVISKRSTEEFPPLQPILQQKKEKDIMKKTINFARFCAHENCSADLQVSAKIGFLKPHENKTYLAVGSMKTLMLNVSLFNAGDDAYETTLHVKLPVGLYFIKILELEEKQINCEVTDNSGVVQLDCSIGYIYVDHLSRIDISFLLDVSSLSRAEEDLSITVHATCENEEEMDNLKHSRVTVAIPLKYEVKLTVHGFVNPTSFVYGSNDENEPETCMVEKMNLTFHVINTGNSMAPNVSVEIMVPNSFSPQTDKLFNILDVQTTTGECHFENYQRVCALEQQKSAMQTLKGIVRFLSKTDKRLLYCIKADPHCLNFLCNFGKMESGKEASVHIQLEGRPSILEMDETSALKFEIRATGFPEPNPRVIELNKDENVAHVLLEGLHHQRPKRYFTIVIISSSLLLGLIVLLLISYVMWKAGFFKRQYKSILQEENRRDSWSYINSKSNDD
CHT block conf: human CHT inhibition, confirmatory screen; shares compounds with CHT block; CHT-expressing cells, choline membrane potential dye; LV-to-AA substituted CHT, HEK293 cells; CHT activity remaining % of control (stronger effect = lower value), % at 10 µM; 2,400 tested, 70% active; AID 493221;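 active means choline transporter activity left, mean of duplicates at 10 µM, below buffer-only control mean minus 3 SD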;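 further: depolarization triggered by choline at its EC90 following an EC20 pre-addition; 0% = hemicholinium-3 full block and 100% = buffer-only control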
HEK293 MPD ctr: activity in parental HEK293 cells lacking CHT; shares compounds with CHT block; membrane potential dye, choline response; active = decrease or increase beyond buffer ±3SD; membrane potential ratio readout (active if shifted either direction beyond buffer ±3SD; no single direction) at 10 µM; 2,400 tested, 4% active;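 further: parental cells lack the transporter so any hit is non-specific; ratio is peak minus trough fluorescence over baseline after EC90 choline challenge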
The depositor's hits bear a star; i = inactive; . = not tested or not shown. Hits are enriched below; roughly 1.5% of the tested compounds scored in any of these assays.

SMILES | CHT PAM | CHT block | T cell modulator | VLA-4 inh | CHT block conf | HEK293 MPD ctr
O=C(/C=C/c1cn(-c2ccccc2)nc1-c1cccs1)NCCN1CCOCC1 | i | -7.1* | 52 | 20 | i | i
O=C(CCC(=O)N1CCN(c2ccccc2F)CC1)N1CCN(c2ccc(F)cc2)CC1 | i | -5.4* | 220 | -6 | 69%* | i
Cc1ccccc1C(=O)c1cccn1CC(=O)NC(C)c1ccccc1 (centres undefined) | i | -6.8* | 304 | 5 | 35%* | i
Cc1ccc(NCC(O)C(O)C(O)CO)cc1C (centres undefined) | i | i | 326 | -1 | . | .
Cc1cccc(C(=O)N[C@H](C(=O)Nc2nnc(C3CC3)s2)C(C)C)c1 | i | i | 147 | 17 | . | .
CCC(Oc1ccc(C)cc1)C(=O)Nc1ccc(S(=O)(=O)Nc2nccs2)cc1 (centres undefined) | i | -6.5* | 347 | 28 | 40%* | i
CCCc1nc(NCCO)c(C#N)c2c1CCCC2 | i | -8* | 477 | 2 | i | i
CC1CCC(NC(=O)Cn2cnc3sccc3c2=O)CC1 (centres undefined) | . | . | 336 | -1 | . | .
CC(=O)N/N=C/c1cc(C)n(-c2ccc(Br)cc2)c1C | i | i | 0 | -18 | . | .
N#Cc1ccc2[nH]c(CO)c(-c3ccccc3)c2c1 | i | i | 457 | 16 | . | .
Cc1cccc(-n2cc(CN3CCN(Cc4nccn4C)CC3)c(-c3cccc(F)c3)n2)c1 | i | -9.7* | 198 | 27 | 20%* | i
c1ccc(Sc2ncnc3ccccc23)cc1 | i | -5* | 157 | -2 | i | i
CC(C)C(NC(=O)c1ccccc1NC(=O)c1ccccc1)C(=O)NCCCn1ccnc1 (centres undefined) | i | i | 155 | -5 | . | .
COc1ccc(CCNCc2ccc(OCC(=O)N3CCCCC3)c(OC)c2)cc1OC | i | i | 72 | -3 | . | .
CSCCCNC(=O)c1ccc(OC2CCN(CCc3ccccc3)CC2)cc1 | i | -6* | 477 | 12 | 51%* | 4.8*
O=C(CC1(CC(=O)N2CCOCC2)CCCC1)Nc1ccc(F)cc1 | . | . | 259 | -4 | . | .
CCOc1[nH]c(/N=C/c2ccco2)c(C#N)c1C#N | i | -5.1* | 420 | -16 | 53%* | i
S=C(NCC1CCCO1)Nc1cc(Cl)c(Cl)cc1Cl (centres undefined) | i | -9.9* | 465 | 28 | 41%* | i
COc1cc(CNCCc2ccccc2)cc(Br)c1OCC(=O)Nc1ccccc1C | i | -8.4* | 270 | 27 | 43%* | i
CCOc1ccc(S(=O)(=O)Nc2cccc(C(=O)NCC(c3ccccc3)N(C)C)c2)cc1 (centres undefined) | i | -7.6* | 596 | 8 | 16%* | i
CCCn1nc([N+](=O)[O-])c(C(C#N)c2nc3ccccc3s2)c(Cl)c1=O (centres undefined) | i | -14* | 336 | 14 | 17%* | i
Cc1c(CCC(=O)NCCCn2ccnc2)c(=O)oc2c(C)c3occ(C(C)(C)C)c3cc12 | i | -5.5* | 85 | 4 | 29%* | i
CCC(Sc1nnc(-c2ccc(C)c(Cl)c2)n1CC)C(=O)Nc1nccs1 (centres undefined) | i | -5.9* | 196 | -10 | 50%* | i
CCOC(=O)c1nc(NNC(=O)c2ccc([N+](=O)[O-])cc2)sc1C | i | -9.9* | 136 | -8 | 54%* | i
O=C(C1CCCN(c2ncnc3c2nc2n3CCCCC2)C1)N1CCN(c2ccccc2)CC1 (centres undefined) | i | -6.4* | 244 | -2 | 15%* | i
SMILES | CHT PAM | CHT block | T cell modulator | VLA-4 inh | CHT block conf | HEK293 MPD ctr
CN1CCCC(CC2Oc3ccccc3Sc3ccccc32)C1 (centres undefined) | i | -5.2* | 309 | 11 | 14%* | i
Cc1nn(C)cc1S(=O)(=O)Nc1ncccn1 | i | i | 240 | 24 | . | .
Cn1cnnc1Sc1ccc(/C=C/C(=O)c2ccc(O)cc2)cc1[N+](=O)[O-] | i | i | 175 | -1 | . | .
O=C(NCc1cccc(C(F)(F)F)c1)N1CCN(C(=O)c2ccccc2)CC1 | . | . | 525 | 6 | . | .
NS(=O)(=O)c1ccc(CCNCc2cc(Cl)ccc2OCc2ccccc2)cc1 | i | -6.5* | 173 | 4 | 50%* | i
COc1ccc(CNS(=O)(=O)c2ccc3c(c2)CC(C)N3C(=O)C2CC2)cc1 (centres undefined) | i | -5* | 180 | 5 | i | i
O=C(N/N=C/C1CC=CCC1)c1cc(-c2cccnc2)nc2ccccc12 (centres undefined) | i | -11* | 567 | 3 | 14%* | i
CCOc1cc(C(c2c(O)nc(SC)[nH]c2=O)c2c(O)nc(SC)[nH]c2=O)ccc1O | i | i | 104 | 3 | . | .
O=C(CSc1nc2ccccc2[nH]1)c1ccc2c(c1)OCO2 | i | -6.1* | 289 | -4 | 36%* | i
CC(=O)Nc1ccc(S(=O)(=O)NC2=C(N3CCN(Cc4ccccc4)CC3)C(=O)c3ccccc3C2=O)cc1 | i | -6.2* | 509 | 24 | 41%* | 2.3*
Cc1cc(C)n2nc(SCc3cccc(S(=O)(=O)N(C)C)c3)nc2n1 | i | -5.3* | 88 | -4 | 68%* | i
O=C(NNC(=O)C1CCCCC1)c1ccc(Br)cc1 | i | i | 516 | 11 | . | .
CCOc1cc(/C=N/Nc2cc(C)nc(-n3nc(C)cc3C)n2)ccc1O | i | i | 583 | 15 | . | .
O=C(NCC(=O)N1CCN(S(=O)(=O)c2ccccc2F)CC1)c1ccc(Br)o1 | i | i | 184 | 6 | . | .
c1ccc2c(c1)OC(CCCN1CCCCC1)c1ccccc1S2 (centres undefined) | i | i | 503 | 12 | . | .
Cn1ncc([N+](=O)[O-])c1C(=O)Nc1nc2ccccc2n1CCN1CCCCC1 | i | i | 297 | 11 | . | .
CCN(CC)c1ccc2c(O)cc(=O)oc2c1 | i | i | 199 | -8 | . | .
Cc1ccccc1C(=O)N=c1ccn(-c2nc3ccccc3nc2NS(=O)(=O)c2ccc(F)cc2)cc1 | i | -5.9* | 450 | -11 | i | i
CCOc1cc(/C=C2/C(=O)ON=C2C)cc(Br)c1O | i | -9.6* | 166 | -6 | 42%* | i
CCc1cccc(NS(=O)(=O)c2csc(C(N)=O)c2)c1 | i | i | 246 | 3 | . | .
CCCCn1c(NC(C)CC)nc2c1c(=O)[nH]c(=O)n2C (centres undefined) | i | -5.5* | 118 | -3 | 37%* | -8.9*
O=S(=O)(c1ccc(F)c(F)c1)N1CCN(CCc2ccccc2)CC1 | i | -6.8* | 125 | 0 | 54%* | i

Screens as filed in PubChem BioAssay.
